Test results published in ChEMBL document CHEMBL5252546, “Salutaxel, a Conjugate of Docetaxel and a Muramyl Dipeptide (MDP) Analogue, Acts as Multifunctional Prodrug That Inhibits Tumor Growth and Metastasis” (J Med Chem, 2018).
Calls of active or inactive are those of the source. No cut-off for these calls is given here.

What was measured:
[1] = system: 4T1; experiment: Antitumor activity against mouse 4T1 cells implanted in BALB/c mouse assessed as decrease in spleen MMP2 expression level at 5.7 mg/kg,iv administrated once per week for 4 weeks in presence of compound 5b by western blot assay; assay type: functional, organism-based
Outline: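 4T1 cells injected into mammary fat pads of BALB/c mice. Saline vehicle or test article given iv once weekly for 4 weeks. Spleen, lung and tumor lysates immunoblotted for MMP2/MMP9 with β-actin as loading control. Bands averaged over five mice per group, representative of two independent experiments.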

[2] = MRT in mouse plasma implanted with mouse 4T1 cells at 5.7 mg/kg,iv measured upto 72 hrs; assay type: ADME, organism-based
[3] = Drug concentration in plasma of Beagle dog at 1.14 mg/kg,iv measured upto 24 hrs; assay type: ADME, organism-based, Canis lupus familiaris; settings: in vivo
Outline: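 Taxane given as a single intravenous dose: 2.28 mg/kg to rats by injection and 1.14 mg/kg to Beagle dogs by infusion. Plasma concentrations were then measured.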

[4] = Toxicity in HaM/ICR mouse assessed as effect on motor autonomic activity at 5 to 20 mg/kg,iv; assay type: organism-based; settings: in vivo, dose 5-20 mg/kg
[5] = Tmax in female Beagle dog at 4 mg/kg,iv measured upto 24 hrs; assay type: ADME, organism-based, Canis lupus familiaris; settings: in vivo
[6] = Cmax in male Beagle dog at 4 mg/kg,iv measured upto 24 hrs; assay type: ADME, organism-based, Canis lupus familiaris; design: time < 24 hrs, dose 4 mg/kg, route iv; settings: in vivo
Outline: (§1)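 Beagle dogs were given a single iv infusion at 1, 2 or 4 mg/kg. Plasma parent drug and released docetaxel were followed over time. Cmax, Tmax, AUC, MRT, t1/2, CL and Vss were reported by sex and for all dogs combined.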

[7] = Tmax in male rat at 8 mg/kg,iv measured upto 24 hrs; assay type: ADME, organism-based; settings: in vivo
[8] = Cmax in female Beagle dog at 4 mg/kg,iv measured upto 24 hrs; assay type: ADME, organism-based, Canis lupus familiaris; design: time < 24 hrs, dose 4 mg/kg, route iv; settings: in vivo; outline: as §1
[9] = Stability in dog plasma assessed as compound remaining at 1 uM incubated for 6 hrs; assay type: ADME, cell-free, Canis lupus familiaris
[10] = AUC (0-t) in Beagle dog at 4 mg/kg,iv measured upto 24 hrs; assay type: ADME, organism-based, Canis lupus familiaris; design: dose 4 mg/kg, time < 24 hrs, route iv; settings: in vivo
Outline: (§2)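 Single iv dose: rats 2, 4 or 8 mg/kg by intravenous injection; Beagle dogs 1, 2 or 4 mg/kg by intravenous infusion. Plasma concentration–time data were analysed by sex and pooled. Reported parameters: Cmax, Tmax, AUC0−t, AUC0−∞, MRT0−∞, t1/2, CL, Vss, given as mean ± SD.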

[11] = system: 4T1; experiment: Antitumor activity against mouse 4T1 cells implanted in BALB/c mouse assessed as decrease in serum TIMP-1 level at 20 mg/kg,iv administrated once per week for 4 weeks by ELISA; assay type: functional, organism-based
Outline: (§3)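 4T1 fat-pad model in BALB/c mice, iv 5–20 mg/kg once weekly for 4 weeks, with vehicle and naive groups; serum MMP9, TIMP-1, IL-6 and S100A9 measured by mouse ELISA kits.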

[12] = MRT (0 to infinity) in Beagle dog at 4 mg/kg,iv measured upto 24 hrs; assay type: ADME, organism-based, Canis lupus familiaris; settings: in vivo
[13] = Volume of distribution at steady state in female Beagle dog at 4 mg/kg,iv measured upto 24 hrs; assay type: ADME, organism-based, Canis lupus familiaris; settings: in vivo, read-out: Vdss
[14] = Volume of distribution at steady state in female Beagle dog at 1 mg/kg,iv measured upto 24 hrs; assay type: ADME, organism-based, Canis lupus familiaris; settings: in vivo, read-out: Vdss
[15] = Tmax in female rat at 8 mg/kg,iv measured upto 24 hrs; assay type: ADME, organism-based; settings: in vivo
[16] = Toxicity in HaM/ICR mouse assessed as effect on motor coordination at 5 to 20 mg/kg,iv; assay type: organism-based; settings: in vivo, dose 5-20 mg/kg
[17] = Cmax in female rat at 8 mg/kg,iv measured upto 24 hrs; assay type: ADME, organism-based; design: time < 24 hrs, dose 8 mg/kg, route iv; settings: in vivo
Outline: (§4)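 Rats were given a single iv injection at 2, 4 or 8 mg/kg. Plasma parent drug and released docetaxel were followed over time. Cmax, Tmax, AUC, MRT, t1/2, CL and Vss were reported for males, females and all animals combined.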

[18] = system: 4T1; experiment: Antitumor activity against mouse 4T1 cells implanted in BALB/c mouse assessed as decrease in spleen MDSC cells at 5 mg/kg,iv measured after 28 days (reference value: 38%); assay type: functional; design: scale not given: the % may be the effect or the level left; settings: time 28 day
[19] = system: 4T1; experiment: Synergistic antitumor activity against mouse 4T1 cells xenografted with BALB/c mouse assessed as decrease in tumor volume at 10 mg/kg,iv administrated in combination with doxorubicin once per week for 4 weeks; assay type: functional, organism-based
[20] = system: 4T1; experiment: Antitumor activity against mouse 4T1 cells xenografted with BALB/c mouse assessed as decrease in tumor weight at 10 mg/kg,iv administrated once per week for 4 weeks; assay type: functional, organism-based
Outline: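 4T1 cells injected into the mammary fat pad of BALB/c mice; iv saline vehicle or 5, 10 or 20 mg/kg once weekly for 4 weeks; body weight, tumour volume, tumour weight, lung metastatic nodule count and metastasis score recorded; n = 10, mean ± SEM, ANOVA and Student's t test.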

[21] = Cmax in Beagle dog at 2 mg/kg,iv measured upto 24 hrs; assay type: ADME, organism-based, Canis lupus familiaris; design: dose 2 mg/kg, time < 24 hrs, route iv; settings: in vivo; outline: as §1
[22] = Tmax in rat at 2 mg/kg,iv measured upto 24 hrs; assay type: ADME, organism-based; settings: in vivo
[23] = Clearance in female rat at 2 mg/kg,iv measured upto 24 hrs; assay type: ADME, organism-based; settings: in vivo; outline: as §4
[24] = AUC (0-t) in male rat at 8 mg/kg,iv measured upto 24 hrs; assay type: ADME, organism-based; design: time < 24 hrs, dose 8 mg/kg, route iv; settings: in vivo; outline: as §2
[25] = Clearance in rat at 8 mg/kg,iv measured upto 24 hrs; assay type: ADME, organism-based; settings: in vivo; outline: as §4
[26] = Stability in monkey plasma assessed as compound remaining at 1 uM incubated for 6 hrs; assay type: ADME, cell-free, Macaca mulatta; settings: rhesus monkey
[27] = Drug distribution in rat spleen at 4 mg/kg,iv measured by 0.25 hrs; assay type: ADME, organism-based; settings: in vivo
Outline: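 Rats received 4 mg/kg iv. Parent drug and released docetaxel were assayed in tissues and plasma from the first sampling at 0.25 h to 24 h. The lower limit of quantitation was 200 ng/g.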

[28] = Half life in male rat at 2 mg/kg,iv measured upto 24 hrs; assay type: ADME, organism-based; settings: in vivo
[29] = Volume of distribution at steady state in rat at 8 mg/kg,iv measured upto 24 hrs; assay type: ADME, organism-based; settings: in vivo, read-out: Vdss
[30] = Prodrug conversion in mouse plasma implanted with mouse 4T1 cells assessed as half life of docetaxel at 4 mg/kg,iv measured upto 72 hrs; assay type: ADME, organism-based; settings: in vivo
[31] = Cmax in mouse tumor implanted with mouse 4T1 cells at 10 mg/kg,iv measured upto 72 hrs; assay type: ADME, organism-based, Neoplasm; design: time < 72 hrs, dose 10 mg/kg, route iv
Outline: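 BALB/c mice carried 4T1 cells implanted in the mammary fat pad and received a single iv dose of 10 mg/kg. Parent drug and released docetaxel were assayed in plasma and tumor tissue up to 72 h. Parameters came from noncompartmental analysis, n = 6, mean ± SD.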

[32] = Clearance in female rat at 4 mg/kg,iv measured upto 24 hrs; assay type: ADME, organism-based; settings: in vivo; outline: as §4
[33] = MRT (0 to infinity) in female rat at 4 mg/kg,iv measured upto 24 hrs; assay type: ADME, organism-based; settings: in vivo
[34] = system: 4T1; experiment: Antitumor activity against mouse 4T1 cells implanted in BALB/c mouse assessed as decrease in serum TIMP-1 level at 5 mg/kg,iv administrated once per week for 4 weeks by ELISA; assay type: functional, organism-based; outline: as §3
[35] = Toxicity in BALB/c mouse xenografted with human A549/Taxol cells assessed as side effects at 10 mg/kg,iv administrated once per week for 3 weeks; assay type: organism-based, A549/TR; settings: in vivo, 504 h
[36] = Cmax in Beagle dog at 4 mg/kg,iv measured upto 24 hrs; assay type: ADME, organism-based, Canis lupus familiaris; design: dose 4 mg/kg, time < 24 hrs, route iv; settings: in vivo; outline: as §1
[37] = AUC (0-infinity) in rat at 4 mg/kg,iv measured upto 24 hrs; assay type: ADME, organism-based; design: dose 4 mg/kg, time < 24 hrs, route iv; settings: in vivo; outline: as §2
[38] = AUC (0-t) in female rat at 4 mg/kg,iv measured upto 24 hrs; assay type: ADME, organism-based; design: time < 24 hrs, dose 4 mg/kg, route iv; settings: in vivo; outline: as §2

With `CC(=O)O[C@@]12CO[C@@H]1C[C@H](O)[C@@]1(C)C(=O)[C@H](O)C3=C(C)[C@@H](OC(=O)[C@H](O)[C@@H](NC(=O)OC(C)(C)C)c4ccccc4)C[C@@](O)([C@@H](OC(=O)c4ccccc4)[C@H]21)C3(C)C` [DOCETAXEL ANHYDROUS] the Activity [1] was “inactive”, the MRT [2] was 137 min and the Drug uptake [3] was 0.8%.
In the case of `CC(=O)O[C@@]12CO[C@@H]1C[C@H](O)[C@@]1(C)C(=O)[C@H](O)C3=C(C)[C@@H](OC(=O)[C@H](OC(=O)CCC(=O)NCCCC[C@H](NC(=O)CC[C@@H](NC(=O)[C@H](C)NC(=O)/C=C/c4ccc(F)cc4Cl)C(N)=O)C(=O)O)[C@@H](NC(=O)OC(C)(C)C)c4ccccc4)C[C@@](O)([C@@H](OC(=O)c4ccccc4)[C@H]21)C3(C)C`, the Activity [4] is reported as “Non-Toxic”, the Tmax [5] is reported as 30 min and the Cmax [6] is reported as 29600 ng/mL. For the same compound, the Tmax [7] was 4.98 min, the Cmax [8] was 30800 ng/mL and the Stability [9] was “Stable”. For the same compound, the AUC(0-t) at 24 h [10] was 17200 ng·h/mL, the Activity [11] was “Active” and the MRT inf [12] was 20.3 min. For the same compound, the Vd [13] was 0.087 L/kg, the Vd [14] was 0.204 L/kg and the Tmax [15] was 4.98 min. The Activity [16] was “Non-Toxic”, the Cmax [17] was 62500 ng/mL and the Activity [18] was 36.2%. The Activity [19] was “Active”, the Activity [20] was “Active” and the Cmax [21] was 12700 ng/mL. It also gave a Tmax [22] of 4.98 min, a clearance [23] of 7.73 mL/min/kg and an AUC(0-t) at 24 h [24] of 52300 ng·h/mL. The clearance [25] was 2.97 mL/min/kg, the Stability [26] was “Stable” and the Drug uptake [27] was “Active”. It also gave a half-life [28] of 9 min, a Vd [29] of 0.096 L/kg and a t1/2 [30] of 178 min. The Cmax [31] was 140 nM, the clearance [32] was 5.13 mL/min/kg and the MRT inf [33] was 15.7 min. The Activity [34] was “Active”, the Activity [35] was “Non-Toxic” and the Cmax [36] was 30100 ng/mL. It also gave an AUC(0-inf) [37] of 16900 ng·h/mL and an AUC(0-t) at 24 h [38] of 13000 ng·h/mL.
